Activity data for one compound are collected here from ChEMBL document CHEMBL4265908, “Structure-activity and structure-property relationships of novel Nrf2 activators with a 1,2,4-oxadiazole core and their therapeutic effects on acetaminophen (APAP)-induced acute liver injury” (Eur J Med Chem, 2018).

The target of data set [1] is T1, Nuclear factor erythroid 2-related factor 2 (Homo sapiens) (UniProt Q16236).
T1 sequence (whole entry): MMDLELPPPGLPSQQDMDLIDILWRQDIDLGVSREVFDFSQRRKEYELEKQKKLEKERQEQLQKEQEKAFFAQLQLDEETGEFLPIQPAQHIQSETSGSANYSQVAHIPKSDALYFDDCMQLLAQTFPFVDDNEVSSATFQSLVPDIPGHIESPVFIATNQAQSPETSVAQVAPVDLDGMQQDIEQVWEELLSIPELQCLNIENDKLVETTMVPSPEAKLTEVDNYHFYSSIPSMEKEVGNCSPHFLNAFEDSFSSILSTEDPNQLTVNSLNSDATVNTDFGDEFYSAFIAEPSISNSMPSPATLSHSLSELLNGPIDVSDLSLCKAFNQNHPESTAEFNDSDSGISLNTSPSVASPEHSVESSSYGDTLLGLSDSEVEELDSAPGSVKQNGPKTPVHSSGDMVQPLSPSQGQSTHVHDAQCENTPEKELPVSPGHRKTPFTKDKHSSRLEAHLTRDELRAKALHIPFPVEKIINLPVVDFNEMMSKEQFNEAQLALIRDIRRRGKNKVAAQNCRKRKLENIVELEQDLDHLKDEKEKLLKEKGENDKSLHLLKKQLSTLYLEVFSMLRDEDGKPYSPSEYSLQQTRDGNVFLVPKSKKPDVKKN
The experiment in a line: Activation of Nrf2 in human HepG2-ARE-C8 cells assessed as induction of ARE-mediated luciferase activity at 20 uM after 24 hrs by luciferase reporter gene assay relative to control. Type of data set: cell-based. In short, it runs like this: (§1)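 HepG2-ARE-C8 cells stably carrying ARE-luciferase, grown in DMEM with 10% FBS at 37 °C and 5% CO2. Seeded at 5 × 10^4 cells/well, left overnight, then given compound diluted from a 10 mM DMSO stock for 24 h. Cells lysed and luciferase read as RLU. Inductivity = (RLUtest − RLUblank)/(RLUcontrol − RLUblank), with DMSO as control. Mean ± SEM of three experiments.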

For data set [2], the target named is T1, Nuclear factor erythroid 2-related factor 2 (Homo sapiens). The experiment in a line: Activation of Nrf2 in human HepG2-ARE-C8 cells assessed as induction of ARE-mediated luciferase activity at 40 uM after 24 hrs by luciferase reporter gene assay relative to control. The data set is classed as cell-based. In short, it runs like this:
as §1

Data set [3] has the same target. The experiment in a line: Activation of Nrf2 in human HepG2-ARE-C8 cells assessed as induction of ARE-mediated luciferase activity at 80 uM after 24 hrs by luciferase reporter gene assay relative to control. Type of data set: cell-based. In short, it runs like this:
as §1

The test system of data set [4] is L02. The experiment in a line: Cytotoxicity against human LO2 cells up to 160 uM after 24 hrs by MTT assay. Type of data set: cell-based. Particulars: l02, 24 h. The essentials: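 LO2 cells plated for 12 h, then treated for 24 h with 0, 0.2, 2, 20, 40, 80 or 160 μM compound diluted in medium from a DMSO stock. MTT (5 mg/mL stock) added for 4 h, formazan dissolved in DMSO, A570 read. Viability computed from OD relative to DMSO control and blank. Mean ± SD of three experiments.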

For data set [5], the target named is T1, Nuclear factor erythroid 2-related factor 2 (Homo sapiens). The experiment in a line: Activation of Nrf2 in human HepG2-ARE-C8 cells assessed as induction of ARE-mediated luciferase activity at 0.02 uM after 24 hrs by luciferase reporter gene assay relative to control. Type of data set: cell-based.
Data set [6] has the same target. The experiment in a line: Activation of Nrf2 in human HepG2-ARE-C8 cells assessed as induction of ARE-mediated luciferase activity at 0.2 uM after 24 hrs by luciferase reporter gene assay relative to control. Type of data set: cell-based.
For data set [7] the target is unchanged. The experiment in a line: Activation of Nrf2 in human HepG2-ARE-C8 cells assessed as induction of ARE-mediated luciferase activity at 2 uM after 24 hrs by luciferase reporter gene assay relative to control. The data set is classed as cell-based.
In data set [8] the test system is L02. The experiment in a line: Hepatoprotective activity against APAP-induced cell injury in human LO2 cells assessed as increase in cell viability at 20 uM pretreated for 24 hrs followed by APAP treatment measured after 24 hrs by MTT assay. The data set is classed as functional. The essentials: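 LO2 cells plated for 12 h and pretreated for 24 h with 5, 10 or 20 μM compound. One arm was first transfected with 50 nM Nrf2 siRNA before receiving 20 μM compound. Medium then replaced with medium containing 8 mM APAP for 24 h. Viability by MTT at A570. Mean ± SD of three experiments.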

Each structure is given as a SMILES string. Calls of active or inactive are those of the source. The rule behind the calls is not given here.

As to `CC(C)(C)c1cc(O)ccc1O` [E319], the Activity in data set [1] was 1.41; in data set [2], 2.14; in data set [3], 5.27; in the data set on L02 [4], “<= 7%”; in data set [5], 1.18; in data set [6], 1.25. Also, in data set [7], the Activity is 1.24. For the same compound, the result in the data set on L02 [8] was Active.
